Assays:
[1] = Bronchoselectivity expressed as ratio of positive chronotropic action (ED15) to bronchodilator action (ED50)
Adenosine receptor A1 = molecular target: T1, Adenosine receptor A1 (Cavia porcellus, UniProt P47745); experiment: Binding affinity against adenosine A1 receptor of cerebral cortex using [3H]CPX as a radioligand; assay type: tissue-based
T1 sequence (P47745 whole entry): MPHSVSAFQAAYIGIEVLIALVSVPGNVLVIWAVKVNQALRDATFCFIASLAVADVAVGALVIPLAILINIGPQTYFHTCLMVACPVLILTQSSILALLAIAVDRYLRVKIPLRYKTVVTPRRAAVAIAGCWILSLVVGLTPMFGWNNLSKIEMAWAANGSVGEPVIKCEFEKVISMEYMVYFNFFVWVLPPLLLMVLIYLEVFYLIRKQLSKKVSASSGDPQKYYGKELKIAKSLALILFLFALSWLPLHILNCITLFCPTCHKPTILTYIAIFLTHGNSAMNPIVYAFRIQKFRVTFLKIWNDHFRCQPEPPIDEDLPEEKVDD

Cavia porcellus [2] = experiment: Positive chronotropic effect, 15% increase in heart rate of male Hartley guinea pigs on intraduodenal administration (mean of 3-5 animals); assay type: functional
In short: (§1)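 Urethane-anesthetized (1.5 g/kg ip), ventilated male Hartley guinea pigs; compound suspended in 0.5% carboxymethylcellulose given intraduodenally 5 min before iv acetylcholine 40 μg/kg (jugular, every 15 min, after three stable responses); Konzett–Rossler overflow bronchospasm and carotid-pulse heart rate followed 110 min.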

Cavia porcellus [3] = experiment: Bronchodilatory effect, 50% inhibition of spasmogen-induced response in male Hartley guinea pigs on intraduodenal administration; assay type: functional; in short: as §1
Cavia porcellus [4] = species: Cavia porcellus; experiment: Effective concentration required in vitro for heart stimulation (right atrium) in guinea pig; assay type: functional; details: Cardiac atrium
In short: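 Isolated right atrium of male Hartley guinea pigs, 25 °C Krebs-Henseleit gassed 95% O2–5% CO2, 0.5 g tension; cumulative concentrations; beating rate via cardiometer triggered by isometric contraction. EC15 = concentration raising rate 15% above unstimulated; 3–5 experiments.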

[5] = molecular target: Adenosine A2 receptor (guinea pig); experiment: Binding affinity against adenosine A2 receptor of striatal membrane using [3H]CGS-21680 as a radioligand
Cavia porcellus [6] = species: Cavia porcellus; experiment: Effective concentration required in vitro for tracheal muscle (from male Hartley guinea pigs) relaxation; assay type: functional; details: Trachea
In short: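 Tracheal ring chains from male Hartley guinea pigs (300–500 g), 37 °C Krebs-Henseleit pH 7.4, 95% O2–5% CO2, 0.5 g tension, spontaneous tone; cumulative compound addition, isotonic recording.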

[7] = molecular target: cyclic AMP phosphodiesterase (guinea pig); experiment: Inhibition of cyclic AMP-phosphodiesterase ( PDE) in the supernatant of tracheal muscle homogenate
[8] = Bronchoselectivity expressed as ratio of stimulatory activity in the right atrium (EC15) to relaxant activity in the tracheal muscle (EC50); assay type: functional, Cardiac atrium

Selectivity [1]: 6
Ki (Adenosine receptor A1): 60 nM
Ki [5]: 3200 nM
EC50 (Cavia porcellus [6]): 200 nM
Ki [7]: 14600 nM
Compound: C=CCCn1c(=O)c2[nH]cnc2n(CCC)c1=O
ED15 (Cavia porcellus [2]): 11 mg/kg
ED50 (Cavia porcellus [3]): 1.84 mg/kg
EC15 (Cavia porcellus [4]): 4500 nM
Selectivity [8]: 22.5
